The values that follow come from ChEMBL document CHEMBL1153214, “Synthesis and PGE(2) production inhibition of 1H-furan-2,5-dione and 1H-pyrrole-2,5-dione derivatives” (Bioorg Med Chem Lett, 2010).

Molecules are shown by their SMILES.

In assay [1] the test system is RAW264.7. As to the kind of experiment: Cytotoxicity against LPS-stimulated mouse RAW264.7 cells assessed as cell viability after 24 hrs by MTT assay. Format: cell-based. Particulars: RAW264.7, 24 h; call rule not given here. In a few lines:
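RAW 264.7 cells plated at 10⁵ cells/well in 96-well plates, treated with various concentrations of compounds in the presence of LPS. Viability read by colorimetric MTT assay 24 h after treatment.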
(Tetrazolium assays rely on reduction of a dye to a coloured formazan, in cell work by metabolically active cells.)

Assay [2] deals with RAW264.7. Nature of the assay: Antiinflammatory activity in mouse RAW264.7 cells assessed as inhibition of LPS-induced PGE2 production by EIA. It counts as functional, cell-based. The procedure, abridged:
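RAW 264.7 macrophages seeded at 10⁵ cells/well in 96-well plates. Cells pretreated with test samples at increasing concentrations or NS398 as positive control, then stimulated with LPS 1 µg/ml for the indicated time. PGE₂ in the medium quantified by EIA. IC50 derived; experiments run at least three times.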

Assay [3] concerns the target T1, Prostaglandin G/H synthase 2 (Homo sapiens, UniProt P35354).
T1 sequence (P35354 whole entry): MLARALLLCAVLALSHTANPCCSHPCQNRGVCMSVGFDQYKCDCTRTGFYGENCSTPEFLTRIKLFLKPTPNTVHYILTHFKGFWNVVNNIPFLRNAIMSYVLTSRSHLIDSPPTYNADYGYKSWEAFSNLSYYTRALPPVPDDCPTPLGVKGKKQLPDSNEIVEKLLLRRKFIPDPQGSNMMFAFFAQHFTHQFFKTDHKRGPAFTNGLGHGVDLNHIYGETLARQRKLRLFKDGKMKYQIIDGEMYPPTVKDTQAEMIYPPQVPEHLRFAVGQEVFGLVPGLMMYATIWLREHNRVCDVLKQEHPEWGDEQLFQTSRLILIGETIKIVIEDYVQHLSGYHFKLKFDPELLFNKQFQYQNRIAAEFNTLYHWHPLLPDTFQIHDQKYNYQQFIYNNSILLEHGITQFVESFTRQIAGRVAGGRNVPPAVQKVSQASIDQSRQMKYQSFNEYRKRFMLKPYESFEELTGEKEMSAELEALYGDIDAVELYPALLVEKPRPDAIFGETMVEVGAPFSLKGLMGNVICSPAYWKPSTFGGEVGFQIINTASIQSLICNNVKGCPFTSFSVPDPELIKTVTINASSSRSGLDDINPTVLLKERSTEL
As to the kind of experiment: Inhibition of COX2 assessed as PGF2alpha level by EIA.

[4] abbreviates: Mus musculus, RAW264.7, read-out: IC50.

For `O=C1NC(=O)C(c2ccccc2)=C1c1ccccc1`, the IC50 (commonly the concentration that inhibits the measured activity by half) turned out to be 270 µM in the assay with RAW264.7 [1] and 27.9 µM in the assay on RAW264.7 [2] (setting [4]).

On to `COc1ccc(C2=C(c3ccccc3)C(=O)NC2=O)cc1OC`, for which the IC50 with RAW264.7 [1] is 305 µM; in the assay on RAW264.7 [2] (setting [4]), 132 µM.

With `COc1cc(C2=C(c3ccccc3)C(=O)NC2=O)cc(OC)c1OC`, the figures for the IC50 in the assay on RAW264.7 [1] and in the assay on RAW264.7 [2] (setting [4]) were 151 µM and 25.1 µM, respectively.

On to `CC(=O)Oc1ccc(C2=C(c3ccc(S(C)(=O)=O)cc3)C(=O)OC2=O)cc1`, for which the IC50 was 16.6 µM in assay [3], 262 µM in the assay with RAW264.7 [1] and 4.41 µM in the assay on RAW264.7 [2] (setting [4]).

In the case of `COc1ccc(C2=C(c3ccc([S+](C)[O-])cc3)C(=O)OC2=O)cc1` (configuration not stated), the 50% inhibitory concentration (IC50) with RAW264.7 [1] stood at 284 µM; with RAW264.7 [2] (setting [4]) it was 23.8 µM.

For the compound `CSc1ccc(C2=C(c3ccc(OC(C)=O)cc3)C(=O)OC2=O)cc1`, the IC50 is 334 µM with RAW264.7 [1] and 30.5 µM in the assay on RAW264.7 [2] (setting [4]).

For `CC(=O)Oc1ccc(C2=C(c3ccc([S+](C)[O-])cc3)C(=O)OC2=O)cc1` (configuration not stated), the figures for the IC50 in the assay on RAW264.7 [1] and with RAW264.7 [2] (setting [4]) were 262 µM and 68.8 µM, respectively.

For the compound `COc1cc(C2=C(c3ccccc3)C(=O)OC2=O)cc(OC)c1OC`, the IC50 in the assay on RAW264.7 [1] came out at 313 µM; in the assay on RAW264.7 [2] (setting [4]), 37.1 µM.

`CS(=O)(=O)c1ccc(C2=C(c3ccccc3)C(=O)OC2=O)cc1`: the IC50 stood at 266 µM in the assay on RAW264.7 [1] and 15.4 µM with RAW264.7 [2] (setting [4]).

For `CSc1ccc(C2=C(c3ccc(O)cc3)C(=O)NC2=O)cc1`, the IC50 in assay [3] turned out to be 21 µM; with RAW264.7 [1] it was 125 µM; in the assay with RAW264.7 [2] (setting [4]) it was 0.84 µM.

Take `CS(=O)(=O)c1ccc(C2=C(c3ccc(O)cc3)C(=O)NC2=O)cc1`: the values for the IC50 in the assay on RAW264.7 [1] and with RAW264.7 [2] (raw264.7) were 171 µM and “Not Active”, respectively.

Regarding `O=C1NC(=O)C(c2cccc(O)c2)=C1c1ccccc1`, the values for the IC50 with RAW264.7 [1] and with RAW264.7 [2] (setting [4]) were 158 µM and 13.8 µM, respectively.

With `O=C1NC(=O)C(c2ccc(O)c(O)c2)=C1c1ccccc1`, the IC50 in assay [3] worked out at 16 µM; in the assay with RAW264.7 [1], 207 µM; in the assay with RAW264.7 [2] (setting [4]) it was 2.69 µM.

Regarding `COc1cccc(C2=C(c3ccccc3)C(=O)NC2=O)c1`, the IC50 stood at 260 µM with RAW264.7 [1] and 9.95 µM in the assay with RAW264.7 [2] (setting [4]).

On to `O=C1NC(=O)C(c2ccc3c(c2)OCO3)=C1c1ccccc1`, for which the IC50 with RAW264.7 [1] amounted to 195 µM; with RAW264.7 [2] (setting [4]), 7.96 µM.

Consider `C[S+]([O-])c1ccc(C2=C(c3ccccc3)C(=O)NC2=O)cc1` (configuration not stated), for which the IC50 in the assay on RAW264.7 [1] was 303 µM; in the assay with RAW264.7 [2] (setting [4]) it was 21.5 µM.

In the case of `NS(=O)(=O)c1ccc(C2=C(c3ccccc3)C(=O)NC2=O)cc1`, the IC50 worked out at 15.6 µM in assay [3] and 158 µM in the assay with RAW264.7 [1].

`COc1ccc(C2=C(c3ccc(S(C)(=O)=O)cc3)C(=O)OC2=O)cc1`: the results for the IC50 in the assay on RAW264.7 [1] and in the assay on RAW264.7 [2] (raw264.7) were 271 µM and “Not Active”, respectively.

On to `CSc1ccc(C2=C(c3ccc(NC(C)=O)cc3)C(=O)OC2=O)cc1`, for which the IC50 in assay [3] is 20.1 µM; in the assay on RAW264.7 [1] it was 250 µM; in the assay with RAW264.7 [2] (setting [4]) it was 5.71 µM.

As for `CSc1ccc(C2=C(c3ccc(N(C(C)=O)C(C)=O)cc3)C(=O)OC2=O)cc1`, the figures for the IC50 in the assay on RAW264.7 [1] and in the assay on RAW264.7 [2] (setting [4]) were 277 µM and 78.5 µM, respectively.

Turning to `C[S+]([O-])c1ccc(C2=C(c3ccc(F)cc3)C(=O)NC2=O)cc1` (configuration not stated), the values for the IC50 with RAW264.7 [1] and in the assay on RAW264.7 [2] (setting [4]) were 242 µM and 45.2 µM, respectively.

In the case of `CS(=O)(=O)c1ccc(C2=C(c3ccc(F)cc3)C(=O)NC2=O)cc1`, the IC50 in the assay on RAW264.7 [1] is 261 µM; with RAW264.7 [2] (setting [4]), 10.8 µM.

On to `O=C1OC(=O)C(c2ccc3c(c2)OCO3)=C1c1ccccc1`, for which the results for the IC50 (in assay [3]; in the assay with RAW264.7 [1]; with RAW264.7 [2] (setting [4])) were 18.5 µM, 329 µM and 7.13 µM, respectively.

As for `CSc1ccc(C2=C(c3ccccc3)C(=O)NC2=O)cc1`, the IC50 in assay [3] turned out to be 16.3 µM; in the assay on RAW264.7 [1] it was 152 µM; in the assay with RAW264.7 [2] (setting [4]), 4.73 µM.

Regarding `CS(=O)(=O)c1ccc(C2=C(c3ccccc3)C(=O)NC2=O)cc1`, the IC50 in assay [3] came out at 17.5 µM; in the assay with RAW264.7 [1] it was 269 µM; in the assay on RAW264.7 [2] (setting [4]), 2.71 µM.

On to `COc1ccc(C2=C(c3ccccc3)C(=O)OC2=O)cc1OC`, for which the IC50 amounted to 257 µM in the assay with RAW264.7 [1] and 71.3 µM with RAW264.7 [2] (setting [4]).

Consider `C[S+]([O-])c1ccc(C2=C(c3ccc(O)cc3)C(=O)NC2=O)cc1` (configuration not stated), for which the IC50 with RAW264.7 [1] amounted to 213 µM; in the assay with RAW264.7 [2] (setting [4]), 98.1 µM.

As to `COc1ccc(C2=C(c3ccc(SC)cc3)C(=O)OC2=O)cc1`, the figures for the IC50 in the assay on RAW264.7 [1] and in the assay on RAW264.7 [2] (setting [4]) were 266 µM and 12.6 µM, respectively.

Regarding `CSc1ccc(C2=C(c3ccccc3)C(=O)OC2=O)cc1`, the IC50 amounted to 18.5 µM in assay [3], 195 µM in the assay with RAW264.7 [1] and 3.58 µM in the assay with RAW264.7 [2] (setting [4]).

For the compound `O=C1NC(=O)C(c2cc(O)c(O)c(O)c2)=C1c1ccccc1`, the figures for the IC50 (in assay [3]; in the assay on RAW264.7 [1]; in the assay with RAW264.7 [2] (setting [4])) were 17.5 µM, 261 µM and 8.19 µM, respectively.

Regarding `CSc1ccc(C2=C(c3ccc(F)cc3)C(=O)NC2=O)cc1`, the IC50 was 121 µM with RAW264.7 [1] and 25.5 µM in the assay on RAW264.7 [2] (setting [4]).

`CS(=O)(=O)Nc1ccc([N+](=O)[O-])cc1OC1CCCCC1` [NS-398]: the IC50 with RAW264.7 [2] (setting [4]) was 4.8 µM.
